Assay outcomes as filed in PubChem BioAssay.
hIAP inh = human IAP inhibitors, primary screen, biochemical, luminescence, uHTS | 330,000 tested, 0.12% active | Intestinal-type alkaline phosphatase (Homo sapiens), P09923 | inhibition, % at 10 µM | purified IAP, CDP-Star luminescence, 30 min | AID 2544, 2010;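 active = inhibition reaching a set limit with compound at 10 µM in the primary screen, cut at about 35% in these data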;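 also: plate controls were DMSO wells with enzyme for no effect and no-enzyme buffer wells for full effect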
Target sequence (P09923 whole entry, looked up): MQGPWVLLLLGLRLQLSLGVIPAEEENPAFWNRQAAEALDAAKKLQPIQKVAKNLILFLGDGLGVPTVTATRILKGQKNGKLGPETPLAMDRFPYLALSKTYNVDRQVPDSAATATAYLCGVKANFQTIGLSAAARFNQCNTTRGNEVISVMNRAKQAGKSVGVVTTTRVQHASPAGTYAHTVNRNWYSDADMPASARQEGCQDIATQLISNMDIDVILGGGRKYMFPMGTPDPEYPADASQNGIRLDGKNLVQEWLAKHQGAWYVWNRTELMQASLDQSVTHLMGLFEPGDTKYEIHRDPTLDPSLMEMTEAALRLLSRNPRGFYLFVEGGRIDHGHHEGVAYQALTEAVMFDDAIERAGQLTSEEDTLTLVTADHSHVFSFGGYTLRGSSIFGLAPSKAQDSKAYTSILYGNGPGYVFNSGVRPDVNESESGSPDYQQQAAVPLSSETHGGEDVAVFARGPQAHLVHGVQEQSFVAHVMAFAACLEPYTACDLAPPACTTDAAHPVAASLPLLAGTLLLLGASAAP
mIAP block = inhibitors of mouse IAP, primary screen, biochemical, luminescence, uHTS | inhibition, % at 10 µM | AID 2806, 2010 | 330,000 tested, 0.2% active | purified mouse IAP, CDP-Star luminescence, 30 min | intestinal alkaline phosphatase [Mus musculus];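 active = inhibition of at least 40% at 10 µM in the primary screen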;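 also: plate controls were DMSO with enzyme for no effect and no enzyme wells for full effect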
hIAP activ = human IAP activators, primary screen, biochemical, luminescence, uHTS; purified human IAP, CDP-Star luminescence, 30 min; stronger effect = higher value; 1 = vehicle-only enzyme, 0 = enzyme-free background; activation factor at 10 µM; 330,000 tested, 0.16% active;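 active = activation factor of the enzyme at least 2-fold when tested at 20 µM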
bIAP activator = bovine intestinal alkaline phosphatase activators, primary screen, biochemical, bovine IAP, CDP-star luminescence; AID 1016, 2008; activation factor at 20 µM; 200,000 tested, 0.17% active; alkaline phosphatase, intestinal [Bos taurus]; purified bovine IAP, 30 min; stronger effect = higher value; fold of DMSO-control signal, blank-subtracted;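 active = activation factor of 2 or more at 20 µM, a signal rise over negative controls twice the positive control's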
bIAP inh = bovine intestinal alkaline phosphatase inhibitors, primary screen, selectivity assay for TNAP inhibitor project, biochemical, bovine IAP, CDP-star luminescence; alkaline phosphatase, intestinal [Bos taurus]; purified bovine IAP, 30 min; inhibition, % at 20 µM; 190,000 tested, under 10 active;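 active = over 50% inhibition of intestinal alkaline phosphatase at 20 µM in the single-dose screen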
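System: Purified bovine intestinal alkaline phosphatase (IAP) enzyme | Input: IAP diluted 1/65,000,000 in the well | Also added: CDP-star chemiluminescent phosphatase substrate, 30 µM final | Dosing: 20 µM single dose | Times: Enzyme reaction for 30 min at room temperature | Detection: Luminescence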
mIAP activ = activators of mouse IAP, primary screen, biochemical, luminescence, uHTS. activation factor at 10 µM. intestinal alkaline phosphatase [Mus musculus]. muIAP, CDP-Star luminescence, 30 min; stronger effect = higher value; 1 = vehicle-only enzyme signal, 0 = enzyme-free wells. 330,000 tested, 0.24% active;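 active = activation factor of at least 2 at 20 µM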
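System: Mouse IAP enzyme | Also added: CDP-Star substrate | Dosing: Compounds dispensed in DMSO | Schedule: 30 min enzyme-substrate-compound incubation at room temperature | Technique: Chemiluminescence readout | Control set: DMSO-only wells and no-enzyme negative control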
mIAP inh conf = inhibitors of mouse IAP, confirmation, biochemical, luminescence, single concentration | inhibition, % at 10 µM | shares compounds with mIAP block | 11,000 tested, 4.7% active | AID 434971, 2010 | purified mouse IAP, CDP-Star luminescence, 30 min;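 active = inhibition of at least 40% at 10 µM in either of the two replicates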;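 also: plate controls were DMSO wells with enzyme for no effect and buffer wells lacking enzyme for full effect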
Active calls of the source: *; i = inactive; · = no result shown. Sampled rows, rich in hits. Any-hit rate of the full collection: about 0.72%.

SMILES	hIAP inh	mIAP block	hIAP activ	bIAP activator	bIAP inh	mIAP activ	mIAP inh conf
CCOC(=O)C1=CNS(=O)(=O)NC1CCc1ccccc1 (stereo unspecified)	·	-6	·	·	·	1.1	·
CC1=C(C(=O)Nc2ccccc2)C(c2ccc(C)o2)n2c(s/c(=C\c3ccco3)c2=O)=N1 (stereo unspecified)	-18	44*	1.2	0.8	20	0.56	65*
O=C(N/N=C/c1ccc([N+](=O)[O-])o1)c1cc2ccccc2o1	7	40*	0.93	·	·	0.6	59*
O=C1S/C(=C\c2cccs2)C(=O)N1c1ccc(O)cc1	-17	6	1.2	·	·	0.94	·
CC[C@H](C)[C@@H](C(=O)NCCCCCCCCCCC(=O)N1CCN(C(=O)OC(C)(C)C)CC1)n1cc(CCCCN=C(NC(=O)OC(C)(C)C)NC(=O)OC(C)(C)C)nn1	6	-125	0.94	·	·	2.3*	-128
Cc1ccc(/C=C2/SC(=O)NC2=S)o1	-8	45*	1.1	0.8	24	0.55	63*
COc1ccc([C@H]2CC(=O)C=C(c3ccc(CNC(=O)OC(C)(C)C)cc3)C2)cc1	7	6	0.93	·	·	0.94	·
CCOC(=O)/C(=N/Nc1ccccc1)c1csc(Nc2ccccc2)n1	1	17	0.99	0.7	33	0.83	·
Cc1cc(C(=O)N/N=C/c2ccc([N+](=O)[O-])o2)c(C)o1	1	47*	0.99	·	·	0.53	68*
Cc1cc(C)cc(NC(=O)N2CCNC(=O)C2CC(=O)Nc2cc(Cl)ccc2Cl)c1 (stereo unspecified)	-12	-11	1.1	·	·	1.1	·
O=C(Nc1ccc(Cl)c(C(F)(F)F)c1)NC1CC2CCCC(C1)N2Cc1ccccc1 (stereo unspecified)	-92	i	1.9	2.3*	-130	8.9*	i
Cc1ccc(N/C(N)=N/c2nc3c(c(=O)[nH]2)CCCC3)c(C)c1	-1	-26	1	1.5	-54	1.3	·
Oc1cc2c(cc1O)C1c3ccc(O)c(O)c3OCC1(O)C2 (stereo unspecified)	6	74*	0.94	0.5	48	0.26	64*
Cc1ccc(C)c(CN2CCC(CNC(=O)Nc3ccc(C)c(C)c3)CC2)c1	-27	-291	1.3	·	·	3.9*	-121
N#Cc1c(SCC(=O)Nc2nncs2)sc2c(O)cc(=O)[nH]c12	-4	57*	1	·	·	0.43	70*
Cc1ccccc1NC(=O)NCC1CCN(c2ccc(S(=O)(=O)N3CCOCC3)cc2)CC1	-9	-50	1.1	·	·	1.5	·
CC(=O)c1sc2nc(-c3ccco3)ccc2c1N	-19	59*	1.2	·	·	0.41	63*
O=C(CSc1nnc(-c2ccco2)c(-c2ccco2)n1)c1ccccc1	-19	50*	1.2	1	2	0.5	51*
O=C(c1cnn2c(C(F)(F)F)cc(-c3ccc(Br)cc3)nc12)N1CCOCC1	·	·	·	1	-1	·	·
O=C1c2c(O)cc(O)cc2O[C@H](c2ccc(O)c(O)c2)[C@H]1O	-5	51*	1.1	·	·	0.49	59*
COc1ccccc1[C@H]1C(c2cccc(C)c2)=NN(c2ccccc2)[C@@H]1CO	·	-75	·	·	·	1.6	·
O=C(Cc1ccccc1)NCC(=O)OCc1cccc([N+](=O)[O-])c1	-2	4	1	·	·	0.96	·
C#C[C@]1(O)CC[C@H]2[C@@H]3[C@H](C)CC4=C(CCC(=O)C4)[C@H]3CC[C@@]21C	-2	-10	1	·	·	1.1	·
O=C(NC1CCCCC1)Oc1cc2oc(=O)sc2cc1Br	2	60*	0.98	·	·	0.4	81*
C#CCOCCOCCOCCNc1nc(N2CCN(C(=O)CCCCCCCCCCNC(=O)[C@H]([C@@H](C)CC)n3cc(CCCCCN)nn3)CC2)nc(N2CCN(C(=O)CCCCCCCCCCNC(=O)[C@H](CCCCN)n3cc(CCCC(=O)O)nn3)CC2)n1	-8	-142	1.1	·	·	2.4*	-222
COc1ccc(CCNC(=O)c2cc(-c3ccccc3)c(N3CCOCC3)s2)c(OC)c1OC	-57	-30	1.6	·	·	1.3	·
CCOc1ccc(C(=O)Nc2nnc(C3=COCCO3)o2)cc1	-36	2	1.4	·	·	0.98	·
